Test results published in paper PMC3653324 (Translational stroke research, 2012).

Columns and labels:
H4IIE cells [1] = assay type: cell-based; settings: 24 hr
Caspase 3 = assay: CeeTox apoptosis; assay type: cell-based, rat; settings: H4IIE cells; for Caspase 3 Activity (Index/Dose): dose: dose at which the index was seen; for Caspase 3 Activity (Index/Dose): index: index of RFU
P-glycoprotein (PgP) = assay: P-glycoprotein; assay type: cell-based, rat; settings: H4IIE cells, MTT, 24 hr, single exposure concentration (20 or 50 μM), without CSA
S. typhimurium TA989 = assay: Ames test for mutagenicity, frame-shift strain; assay type: cell-based; settings: first TA98 column; for TA98+S9: with S9, up to 10 μM; for TA98−S9: without S9, up to 10 μM
CYP1A2 = molecular target: T1, CYP1A2 (Homo sapiens, UniProt P05177); assay: Cloe Screen Cytochrome P450 Inhibition assay; assay type: in vitro ADME; settings: for CYP1A2 inhibition classification: classified from IC50
T1 sequence (P05177 1-516): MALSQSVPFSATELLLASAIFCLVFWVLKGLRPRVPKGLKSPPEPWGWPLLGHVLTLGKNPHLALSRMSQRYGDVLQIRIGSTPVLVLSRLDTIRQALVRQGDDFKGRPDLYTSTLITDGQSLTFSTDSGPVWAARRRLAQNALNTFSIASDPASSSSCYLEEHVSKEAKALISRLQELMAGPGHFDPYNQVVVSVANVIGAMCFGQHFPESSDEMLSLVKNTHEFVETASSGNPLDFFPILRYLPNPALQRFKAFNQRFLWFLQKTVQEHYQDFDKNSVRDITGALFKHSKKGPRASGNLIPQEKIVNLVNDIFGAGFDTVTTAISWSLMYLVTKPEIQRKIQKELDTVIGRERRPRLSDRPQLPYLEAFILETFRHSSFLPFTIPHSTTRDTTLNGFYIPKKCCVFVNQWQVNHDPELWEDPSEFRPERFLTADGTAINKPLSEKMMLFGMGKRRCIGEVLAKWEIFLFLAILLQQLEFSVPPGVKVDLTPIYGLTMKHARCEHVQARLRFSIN

CYP2C9 = CYP2C9 (Homo sapiens, UniProt P11712); assay: Cloe Screen Cytochrome P450 Inhibition assay; assay type: in vitro ADME
Sequence of CYP2C9 (P11712 whole entry): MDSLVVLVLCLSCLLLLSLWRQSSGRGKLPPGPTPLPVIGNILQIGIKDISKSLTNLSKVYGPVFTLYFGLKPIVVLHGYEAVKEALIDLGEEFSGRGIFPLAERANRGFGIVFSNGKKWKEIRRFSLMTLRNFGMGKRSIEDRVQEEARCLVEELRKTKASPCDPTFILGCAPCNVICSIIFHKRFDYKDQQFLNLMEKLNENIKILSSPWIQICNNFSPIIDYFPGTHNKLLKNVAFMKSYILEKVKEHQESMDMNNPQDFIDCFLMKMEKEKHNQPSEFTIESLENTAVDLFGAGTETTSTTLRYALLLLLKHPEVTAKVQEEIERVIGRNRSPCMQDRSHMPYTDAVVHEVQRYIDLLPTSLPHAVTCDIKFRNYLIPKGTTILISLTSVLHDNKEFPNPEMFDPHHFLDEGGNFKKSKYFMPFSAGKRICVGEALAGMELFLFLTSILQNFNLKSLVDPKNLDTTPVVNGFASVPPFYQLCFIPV

CYP3A4 = CYP3A4 (Homo sapiens, UniProt P08684); assay: Cloe Screen Cytochrome P450 Inhibition assay; assay type: in vitro ADME
Sequence of CYP3A4 (P08684 2-503): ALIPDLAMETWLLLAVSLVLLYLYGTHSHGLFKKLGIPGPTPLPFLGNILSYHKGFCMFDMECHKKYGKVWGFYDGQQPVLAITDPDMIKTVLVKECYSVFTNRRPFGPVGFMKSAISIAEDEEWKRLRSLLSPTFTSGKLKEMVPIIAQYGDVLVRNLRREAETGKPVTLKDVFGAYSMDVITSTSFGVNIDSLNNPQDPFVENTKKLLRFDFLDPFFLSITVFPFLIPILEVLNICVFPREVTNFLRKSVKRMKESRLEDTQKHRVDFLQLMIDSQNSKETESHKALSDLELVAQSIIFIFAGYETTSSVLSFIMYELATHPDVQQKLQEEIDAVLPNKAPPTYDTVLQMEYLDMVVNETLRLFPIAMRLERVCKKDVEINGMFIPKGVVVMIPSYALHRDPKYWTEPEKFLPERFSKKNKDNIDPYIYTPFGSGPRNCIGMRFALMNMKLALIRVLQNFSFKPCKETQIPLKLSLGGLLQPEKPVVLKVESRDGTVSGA

CYP2D6 = CYP2D6 (Homo sapiens, UniProt P10635); assay: Cloe Screen Cytochrome P450 Inhibition assay; assay type: in vitro ADME
Sequence of CYP2D6 (P10635 whole entry): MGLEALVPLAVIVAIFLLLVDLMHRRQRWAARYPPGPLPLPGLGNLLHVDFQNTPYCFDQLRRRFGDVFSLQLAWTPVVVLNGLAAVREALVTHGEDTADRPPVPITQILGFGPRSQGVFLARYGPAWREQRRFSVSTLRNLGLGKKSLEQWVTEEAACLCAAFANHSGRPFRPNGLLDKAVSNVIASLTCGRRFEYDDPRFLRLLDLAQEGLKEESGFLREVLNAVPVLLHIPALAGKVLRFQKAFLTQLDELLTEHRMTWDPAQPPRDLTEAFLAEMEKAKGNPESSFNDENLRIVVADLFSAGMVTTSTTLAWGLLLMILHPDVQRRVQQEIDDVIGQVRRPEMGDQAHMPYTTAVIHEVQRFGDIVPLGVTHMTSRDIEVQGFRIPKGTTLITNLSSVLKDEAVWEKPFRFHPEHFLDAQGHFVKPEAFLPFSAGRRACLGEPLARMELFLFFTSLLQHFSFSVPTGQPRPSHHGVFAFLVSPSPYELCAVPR
How it was run: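 Run blinded. […] Metabolite formation was monitored by LC-MS/MS. IC50 was calculated from the decrease in metabolite formation relative to vehicle control. Quinidine served as positive control inhibitor.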

CYP2C19 = CYP2C19 (Homo sapiens, UniProt P33261); assay: Cloe Screen Cytochrome P450 Inhibition assay; assay type: in vitro ADME
Sequence of CYP2C19 (P33261 whole entry): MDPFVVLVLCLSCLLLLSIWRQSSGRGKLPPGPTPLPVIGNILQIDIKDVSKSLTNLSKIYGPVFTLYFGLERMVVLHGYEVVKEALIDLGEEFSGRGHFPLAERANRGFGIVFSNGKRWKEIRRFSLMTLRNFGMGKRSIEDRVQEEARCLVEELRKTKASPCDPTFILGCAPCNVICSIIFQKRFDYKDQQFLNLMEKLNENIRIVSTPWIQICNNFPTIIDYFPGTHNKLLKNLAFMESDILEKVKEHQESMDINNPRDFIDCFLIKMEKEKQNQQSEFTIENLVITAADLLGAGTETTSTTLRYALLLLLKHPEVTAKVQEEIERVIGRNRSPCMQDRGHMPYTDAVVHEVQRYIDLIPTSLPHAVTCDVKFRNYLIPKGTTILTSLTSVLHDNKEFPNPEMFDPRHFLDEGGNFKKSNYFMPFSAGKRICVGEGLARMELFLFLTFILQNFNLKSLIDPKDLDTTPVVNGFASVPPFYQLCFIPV

P-glycoprotein (MDR1) = assay: BBB penetration; assay type: in vitro ADME, canine; settings: dog, MDCK-MDR1
How it was run: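 MDCK cells transfected with human MDR1 (P-gp) were grown to a confluent monolayer over 4 days. Test compound was added apically, and A→B transport was followed over 60 min; B→A transport was also measured. Compound on each side was quantified by GC/MS. Papp was calculated for both directions, and efflux ratio = Papp B→A/Papp A→B. High BBB potential: Papp A→B ≥3.0×10⁻⁶ cm/s and efflux <3.0.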

H4IIE cells [2] = assay: CeeTox cellular ATP content; settings: 24 hr
H4IIE cells [3] = assay: CeeTox cell mass; settings: 24 hr
H4IIE cells [4] = assay: CeeTox membrane toxicity; settings: 24 hr, α-GST leakage
[5] = test system: Intracellular glutathione (GSH); assay: CeeTox intracellular glutathione; settings: H4IIE cells
8-Isoprostane (8-ISO) = assay: CeeTox lipid peroxidation measured as 8-isoprostane; settings: H4IIE cells, 8-ISO score
H4IIE cells [6] = assay: CeeTox analysis composite; assay type: cell-based, rat; settings: for TC50 for all general toxicity measures (range over endpoints): H4IIE cells, 24 hr, range across CeeTox endpoints

SMILES	MTT TC50 (H4IIE cells [1])	Caspase 3 Activity (Index/Dose): dose (Caspase 3)	Caspase 3 Activity (Index/Dose): index (Caspase 3)	% Control(Compound) (P-glycoprotein (PgP))	TA98+S9 (S. typhimurium TA989)	TA98−S9 (S. typhimurium TA989)	IC50 (CYP1A2)	IC50 (CYP2C9)	IC50 (CYP3A4)	IC50 (CYP2D6)	IC50 (CYP2C19)	Papp A→B at 60 min (P-glycoprotein (MDR1))	efflux ratio at 60 min (P-glycoprotein (MDR1))	ATP TC50 (H4IIE cells [2])	Cell Mass TC50 (H4IIE cells [3])	MemTox TC50 (H4IIE cells [4])	Total GSH TC50 [5]	Membrane Lipid Peroxidation (8-Isoprostane (8-ISO))	CYP1A2 inhibition classification (CYP1A2)	other results
Cc1ccc2oc(-c3ccc(O)c(O)c3)c(O)c(=O)c2c1 [CSMC-11, 6-methyl-3,3',4'-trihydroxy flavone]	>300 µM	300	1 (0–200 = 1)	80.3 % Control	Negative (Not mutagenic < 10 μM (NEGATIVE))	Negative (Not mutagenic < 10 μM (NEGATIVE))	> 25 µM	> 10 µM	> 10 µM	> 10 µM	> 10 µM	6.67 ×10⁻⁶ cm/s	0.12	52 µM	>300 µM	>300 µM	>300 µM	0		
C=C(C)[C@H]1Cc2c(ccc3c2O[C@@H]2COc4cc(OC)c(OC)cc4[C@@H]2C3=O)O1 [ROTENONE, rotenone, reference compound]	0.19 µM													0.05 µM	0.09 µM	3.88 µM	0.03 µM	2 (2 = Concentration related increase with maximum values ≥ 15 pg/mL)		TC50 for all general toxicity measures (range over endpoints) (H4IIE cells [6]): 0.05 to 3.88 µM
CCOc1cc(-c2ccc(O)c(O)c2)nc2ccccc12 [CSMC-16, 4-ethoxy-2-(3,4-dihydroxyphenyl)quinoline]	170 µM			81.3 % Control	Negative (Not mutagenic < 10 μM (NEGATIVE))	Negative (Not mutagenic < 10 μM (NEGATIVE))	3.99 µM	> 10 µM	> 10 µM	> 10 µM	> 10 µM			162 µM	215 µM	>300 µM	243 µM	0	moderate inhibition	
CC(C)Oc1cc(-c2ccc(O)c(O)c2)nc2ccccc12 [CSMC-17, 4-isopropoxy-2-(3,4-dihydroxyphenyl)quinoline]	298 µM			80.8 % Control	Negative (Not mutagenic < 10 μM (NEGATIVE))	Negative (Not mutagenic < 10 μM (NEGATIVE))	7.49 µM	> 10 µM	> 10 µM	> 10 µM	> 10 µM			217 µM	241 µM	>300 µM	295 µM	0	moderate inhibition	
COc1cc(-c2oc3cc(C)c(C)cc3c(=O)c2O)ccc1O [CSMC-15, 6,7-dimethyl-3,4'-dihydroxy-3'-methoxyflavone]	74 µM	300	1 (0–200 = 1)	70.8 % Control	Negative (Not mutagenic < 10 μM (NEGATIVE))	Negative (Not mutagenic < 10 μM (NEGATIVE))	> 25 µM	> 10 µM	> 10 µM	> 10 µM	> 10 µM	4.08 ×10⁻⁶ cm/s	0.4	78 µM	79 µM	>300 µM	76 µM	0		
CC[C@@]1(O)C(=O)OCc2c1cc1n(c2=O)Cc2cc3ccccc3nc2-1 [CAMPTOTHECIN, camptothecin, reference compound]	3.2 µM	100	3 (400–600 = 3)											5.0 µM	3.0 µM	>300 µM	5.0 µM	1 (1 = Modest increase with maximum values ≤ 15 pg/mL)		TC50 for all general toxicity measures (range over endpoints) (H4IIE cells [6]): 3.0 to 5.0 µM; Ctox ranking group: probability of in vivo toxic effects (H4IIE cells [6]; per standard CeeTox criteria): high probability (1–20 high probability); MemTox TC50 (μM) (H4IIE cells [4]; listed as camptothecin): not affected
CCc1ccc2oc(-c3ccc(O)c(O)c3)c(O)c(=O)c2c1 [CSMC-9, 6-ethyl-3,3',4'-trihydroxy flavone]	81 µM	300	1 (0–200 = 1)	97.0 % Control	Negative (Not mutagenic < 10 μM (NEGATIVE))	Negative (Not mutagenic < 10 μM (NEGATIVE))	11.6 µM	> 10 µM	> 10 µM	> 10 µM	> 10 µM	40.9 ×10⁻⁶ cm/s	0.19	80 µM	82 µM	>300 µM	149 µM	0		
O=c1cc(-c2cc(O)c(O)c(O)c2)oc2ccccc12 [CSMC-19, 3',4',5'-trihydroxyflavone]	>300 µM	300	1 (0–200 = 1)	88.4 % Control	Negative (Not mutagenic < 10 μM (NEGATIVE))	Negative (Not mutagenic < 10 μM (NEGATIVE))	> 25 µM	> 10 µM	> 10 µM	> 10 µM	> 10 µM	105 ×10⁻⁶ cm/s	0.01	256 µM	>300 µM	>300 µM	>300 µM	2 (2 = Concentration related increase with maximum values ≥ 15 pg/mL)		
COc1cc(-c2ccc(O)c(O)c2)nc2ccccc12 [CSMC-12, 4-methoxy-2-(3,4-dihydroxyphenyl)quinoline]	293 µM			85.9 % Control	Negative (Not mutagenic < 10 μM (NEGATIVE))	Negative (Not mutagenic < 10 μM (NEGATIVE))	3.7 µM	> 10 µM	> 10 µM	> 10 µM	> 10 µM			223 µM	208 µM	>300 µM	>300 µM	1 (1 = Modest increase with maximum values ≤ 15 pg/mL)	moderate inhibition	
Cc1cc(O)c(C(=O)/C=C/c2ccc(O)c(O)c2)cc1C [CSMC-10, 4',5'-dimethyl-2',3,4-trihydroxychalcone]	83 µM	100	1 (0–200 = 1)	73.4 % Control	Negative (Not mutagenic < 10 μM (NEGATIVE))	Negative (Not mutagenic < 10 μM (NEGATIVE))	6.99 µM	> 10 µM	> 10 µM	> 10 µM	> 10 µM			75 µM	86 µM	>300 µM	144 µM	2 (2 = Concentration related increase with maximum values ≥ 15 pg/mL)	moderate inhibition	
